Test results from PubChem BioAssay AID652196 (Vanderbilt Specialized Chemistry Center, 2013).

target: Metabotropic glutamate receptor 5 (Rattus norvegicus) (UniProt P31424); test: rat mGlu5 radioligand displacement Ki – biochemical, HEK293A membranes, [3H]methoxyPEPy, full curve, dose response (AID 652196); conditions: rmGlu5 HEK293A membranes, [3H]methoxyPEPy displacement
Outline: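 Compound: 10 doses, 0.1 nM–10 µM, 1% DMSO; Test system: membranes from HEK293A cells stably expressing rat mGlu5; Technique: Filtration separation of bound radioligand, then scintillation counting; Incubation: membrane, radioligand and compound incubation 1 h at room temperature; Also added: radioligand [3H]methoxyPEPy at 2 nM.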

Sequence of Metabotropic glutamate receptor 5 (Rattus norvegicus) (P31424 whole entry, looked up): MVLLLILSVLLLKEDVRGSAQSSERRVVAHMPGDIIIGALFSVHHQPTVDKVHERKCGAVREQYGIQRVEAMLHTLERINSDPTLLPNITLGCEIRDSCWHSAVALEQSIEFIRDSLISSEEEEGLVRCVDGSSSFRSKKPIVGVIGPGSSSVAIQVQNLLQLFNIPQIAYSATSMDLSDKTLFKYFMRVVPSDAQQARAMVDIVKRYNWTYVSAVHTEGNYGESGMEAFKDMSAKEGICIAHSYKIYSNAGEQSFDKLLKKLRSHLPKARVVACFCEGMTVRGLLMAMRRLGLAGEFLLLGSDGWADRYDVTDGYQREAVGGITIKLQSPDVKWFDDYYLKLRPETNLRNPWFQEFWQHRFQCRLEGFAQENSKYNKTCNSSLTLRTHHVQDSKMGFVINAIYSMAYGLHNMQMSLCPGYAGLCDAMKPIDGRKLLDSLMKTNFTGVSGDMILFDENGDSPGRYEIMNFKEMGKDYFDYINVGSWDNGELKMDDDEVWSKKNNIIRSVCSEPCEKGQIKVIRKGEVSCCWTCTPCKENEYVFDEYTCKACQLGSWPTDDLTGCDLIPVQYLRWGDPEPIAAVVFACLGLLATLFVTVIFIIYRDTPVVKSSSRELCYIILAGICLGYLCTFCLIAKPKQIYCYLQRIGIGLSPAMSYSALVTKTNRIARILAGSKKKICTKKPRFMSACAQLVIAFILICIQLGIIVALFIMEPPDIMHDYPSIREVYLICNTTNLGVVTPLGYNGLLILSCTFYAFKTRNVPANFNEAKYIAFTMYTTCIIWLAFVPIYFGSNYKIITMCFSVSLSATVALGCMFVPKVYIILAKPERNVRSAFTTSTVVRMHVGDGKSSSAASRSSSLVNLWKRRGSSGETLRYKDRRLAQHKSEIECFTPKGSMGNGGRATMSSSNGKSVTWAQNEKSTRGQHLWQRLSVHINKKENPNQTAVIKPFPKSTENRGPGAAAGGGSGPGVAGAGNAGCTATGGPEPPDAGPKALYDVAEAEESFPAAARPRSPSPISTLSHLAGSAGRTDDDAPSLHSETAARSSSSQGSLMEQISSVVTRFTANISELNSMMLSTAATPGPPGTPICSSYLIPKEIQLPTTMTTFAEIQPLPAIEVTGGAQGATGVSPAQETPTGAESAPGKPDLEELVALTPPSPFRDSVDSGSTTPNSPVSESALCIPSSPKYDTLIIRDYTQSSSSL

Row | Compound | Ki [nM]
1 | O=C(c1ccc(C#Cc2cccc(F)c2)cn1)N1CCC(F)(F)C1 | 19
2 | O=C(c1ccc(C#Cc2cccc(F)c2)cn1)N1CCC1 | 51.6
3 | O=C(c1ccc(C#Cc2cccc(F)c2)cc1)N1CCC1 | 29.6
4 | O=C(c1ccc(C#Cc2cccc(F)c2)cn1)N1CCOCC1 | 67.7
5 | O=C(c1ccc(C#Cc2cccc(F)c2)cn1)N1CCCCCC1 | 18.7
6 | O=C(c1ccc(C#Cc2cccc(F)c2)cn1)N1CC(F)C1 | 48.7

Now from value to compound:

Row | Ki [nM] | Compound
7 | 18.2 | O=C(c1ccc(C#Cc2cccc(F)c2)cn1)N1CC2CC2C1 (centres undefined)
8 | 5.4 | CC1CCN1C(=O)c1ccc(C#Cc2cccc(F)c2)cn1 (centres undefined)
9 | 12.1 | O=C(c1ccc(C#Cc2cccc(F)c2)cn1)N1CCCCC1
